Reference: ChEMBL document CHEMBL1124067, “Design of potent cyclic gonadotropin releasing hormone antagonists” (J Med Chem, 1988)
Where “and” joins values, the source holds several entries; their conditions need not be identical. Equal values may be shown once. Positions of bridges follow the written chain, without caps; N, C: chain ends. Non-standard residues stand in square brackets, D forms with d. Residues, ends and D or L forms follow the SMILES beside them. dPhe(4-Cl) = N[C@H](Cc1ccc(Cl)cc1)C(=O)O; dPhe(4-F) = N[C@H](Cc1ccc(F)cc1)C(=O)O; d2Nal = N[C@H](Cc1ccc2ccccc2c1)C(=O)O; d3Pal = N[C@H](Cc1cccnc1)C(=O)O; ΔPro = O=C(O)[C@@H]1C=CCN1; Dap = NC[C@H](N)C(=O)O

What was measured:
[1] = target: T1, Gonadotropin-releasing hormone receptor (Rattus norvegicus, UniProt P30969); assay: Inhibitory binding constant for Gonadotropin-releasing hormone receptor
T1 sequence (P30969 whole entry): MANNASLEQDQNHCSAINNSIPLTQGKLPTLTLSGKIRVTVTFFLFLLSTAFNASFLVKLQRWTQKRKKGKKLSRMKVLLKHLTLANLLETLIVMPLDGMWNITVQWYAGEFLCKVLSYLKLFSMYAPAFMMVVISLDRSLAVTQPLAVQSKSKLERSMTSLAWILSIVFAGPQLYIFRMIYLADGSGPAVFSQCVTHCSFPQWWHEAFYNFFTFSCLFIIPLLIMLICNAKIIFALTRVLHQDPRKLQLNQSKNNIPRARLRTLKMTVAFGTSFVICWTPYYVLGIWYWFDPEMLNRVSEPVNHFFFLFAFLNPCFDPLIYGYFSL

Rattus norvegicus [2] = assay: In vivo antiovulatory assay (AOA) carried out in rats injected sc; type: functional
Summary of the method: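 Antiovulatory assay following Corbin and Beattie. Cycling rats injected sc at noon on proestrus with peptide dissolved in saline (200 μL). Dose in micrograms; read-out is the number of rats ovulating out of the total.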

Rattus norvegicus [3] = assay: Effect of oral administration of compound (3 mg) on LH secretion by castrated male rats; ng of LH/mL; type: functional
Summary of the method: (§1)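 Adult Sprague-Dawley male rats, castrated under light ether anesthesia 7-10 days before assay. Peptide dissolved in 2 N HOAc, then diluted in 0.1% BSA-0.04 M phosphate buffer pH 7.4. Given by gavage tube (0.5 mL) under ether. Blood sampled before treatment and 5 h after. Plasma LH in ng/mL, mean ± SEM, five rats per treatment.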

Rattus norvegicus [4] = assay: Effect of oral administration of compound (1 mg) on LH secretion by castrated male rats; ng of LH/mL; type: functional; summary of the method: as §1
[5] = target: T2, Gonadotropin-releasing hormone receptor (Rattus norvegicus) (UniProt P30969); assay: Inhibition of GnRH-stimulated LH secretion by cultured dispersed anterior pituitary cells; type: functional, cell-based; conditions: Pituitary gland cell
T2 sequence (whole entry): T1 sequence (P30969 whole entry)
Summary of the method: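 Cultured dispersed anterior pituitary cells. Antagonist inhibition of GnRH-stimulated LH secretion measured. Potency expressed relative to the standard [Ac-Δ3Pro1,DFpa2,DTrp3,6]GnRH (=1), with confidence range in parentheses.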

Rattus norvegicus [6] = organism: Rattus norvegicus; assay: Effect on GnRH-induced LH secretion in intact male rats at 50 ng of compound; ng of LH/mL; type: functional
Rattus norvegicus [7] = organism: Rattus norvegicus; assay: Effect on GnRH-induced LH secretion in intact male rats at 20 ng of compound; ng of LH/mL; type: functional

Row | Compound | Kd [1] | Dose (Rattus norvegicus [2]) | also measured
1 | CC(=O)N[C@H](Cc1ccc2ccccc2c1)C(=O)N[C@H](Cc1ccc(F)cc1)C(=O)N[C@H](Cc1c[nH]c2ccccc12)C(=O)N[C@H]1CCC(=O)NC[C@@H](C(N)=O)NC(=O)[C@@H]2CCCN2C(=O)[C@H](CCCN=C(N)N)NC(=O)[C@H](CC(C)C)NC(=O)[C@@H](CCCN=C(N)N)NC(=O)[C@H](Cc2ccc(O)cc2)NC1=O | 1.1 nM | – | –
2 | CC(C)C[C@@H]1NC(=O)[C@@H](CCCN=C(N)N)NC(=O)[C@H](Cc2ccc(O)cc2)NC(=O)[C@@H](NC(=O)[C@@H](Cc2c[nH]c3ccccc23)NC(=O)[C@@H](Cc2ccc(F)cc2)NC(=O)[C@H](N)Cc2ccc3ccccc3c2)CSSC[C@@H](C(N)=O)NC(=O)[C@@H]2CCCN2C(=O)[C@H](CCCN=C(N)N)NC1=O | – | 50 µg and 100 µg | –
3 | CC(=O)N[C@H](Cc1ccc2ccccc2c1)C(=O)N[C@H](Cc1ccc(F)cc1)C(=O)N[C@H](Cc1c[nH]c2ccccc12)C(=O)N[C@H]1CNC(=O)C[C@@H](C(=O)NCC(N)=O)NC(=O)[C@H](CCCNC(=N)N)NC(=O)[C@H](CC(C)C)NC(=O)[C@@H](CCCNC(=N)N)NC(=O)[C@H](Cc2ccc(O)cc2)NC1=O | > 100 nM | – | –
4 | CC(=O)NC[C@H](NC(=O)[C@@H](Cc1cccnc1)NC(=O)[C@@H](Cc1ccc(Cl)cc1)NC(=O)[C@@H](Cc1ccc2ccccc2c1)NC(C)=O)C(=O)N[C@@H](CCCN=C(N)N)C(=O)N[C@H](Cc1cccnc1)C(=O)N[C@@H](CC(C)C)C(=O)N[C@@H](CCCN=C(N)N)C(=O)N1CCC[C@H]1C(=O)N[C@@H](CC(N)=O)C(N)=O [listing 2 of 2 here] | – | 50 µg | Activity (Rattus norvegicus [3]): 8.22
5 | CC(=O)N[C@H](Cc1ccc2ccccc2c1)C(=O)N[C@H](Cc1ccc(Cl)cc1)C(=O)N[C@H](Cc1cccnc1)C(=O)N[C@H]1CCC(=O)NC[C@@H](C(N)=O)NC(=O)[C@@H]2CCCN2C(=O)[C@H](CCCNC(=N)N)NC(=O)[C@H](CC(C)C)NC(=O)[C@@H](Cc2cccnc2)NC(=O)[C@H](CCCNC(=N)N)NC1=O [listing 2 of 2 here] | – | 10 µg and 25 µg | –
6 | CC(=O)N[C@H](Cc1ccc2ccccc2c1)C(=O)N[C@H](Cc1ccc(Cl)cc1)C(=O)N[C@H](Cc1cccnc1)C(=O)N[C@@H](CO)C(=O)N[C@@H](CCCNC(=N)N)C(=O)N[C@H](Cc1cccnc1)C(=O)N[C@@H](CC(C)C)C(=O)N[C@@H](CCCNC(=N)N)C(=O)N1CCC[C@H]1C(=O)N[C@H](C)C(N)=O (Ac-[d2Nal][dPhe(4-Cl)][d3Pal]SR[d3Pal]LRP[dA]-NH2) [listing 2 of 2 here] | – | 0.5 µg and 1 µg | –
7 | CC(=O)N[C@H](Cc1ccc2ccccc2c1)C(=O)N[C@H](Cc1ccc(F)cc1)C(=O)N[C@H](Cc1c[nH]c2ccccc12)C(=O)N[C@H]1CC(=O)NC[C@@H](C(N)=O)NC(=O)[C@@H]2CCCN2C(=O)[C@H](CCCN=C(N)N)NC(=O)[C@H](CC(C)C)NC(=O)[C@@H](CCCN=C(N)N)NC(=O)[C@H](Cc2ccc(O)cc2)NC1=O (Ac-[d2Nal][dPhe(4-F)][dW]DY[dR]LRP[Dap]-NH2; lactam 4-10) | – | 1 µg and 2.5 µg | –
8 | CC(=O)N[C@H](Cc1ccc2ccccc2c1)C(=O)N[C@H](Cc1ccc(F)cc1)C(=O)N[C@H](Cc1c[nH]c2ccccc12)C(=O)N[C@@H](CO)C(=O)N[C@@H](Cc1ccc(O)cc1)C(=O)N[C@H](CCCN=C(N)N)C(=O)N[C@@H](CC(C)C)C(=O)N[C@@H](CCCN=C(N)N)C(=O)N1CCC[C@H]1C(=O)NCC(N)=O (Ac-[d2Nal][dPhe(4-F)][dW]SY[dR]LRPG-NH2) | 0.64 nM | 1 µg | Activity (Rattus norvegicus [4]): 6.4; Relative potency [5]: 0.6
9 | CC(C)C[C@H](NC(=O)CNC(=O)[C@H](Cc1ccc(O)cc1)NC(=O)[C@H](CO)NC(=O)[C@H](Cc1c[nH]c2ccccc12)NC(=O)[C@H](Cc1cnc[nH]1)NC(=O)[C@@H]1CCC(=O)N1)C(=O)N[C@@H](CCCNC(=N)N)C(=O)N1CCC[C@H]1C(=O)NCC(N)=O [GONADORELIN] | – | – | Activity (Rattus norvegicus [6]): 2.42; Activity (Rattus norvegicus [7]): 1.84

Second part, led by results:

Row | Kd [1] | Compound | Dose (Rattus norvegicus [2]) | also measured
10 | 41 nM | CC(=O)N[C@H](Cc1ccc2ccccc2c1)C(=O)N[C@H](Cc1ccc(F)cc1)C(=O)N[C@H](Cc1c[nH]c2ccccc12)C(=O)N[C@H]1CC(=O)NCCC[C@@H](C(N)=O)NC(=O)[C@@H]2CCCN2C(=O)[C@H](CCCN=C(N)N)NC(=O)[C@H](CC(C)C)NC(=O)[C@@H](CCCN=C(N)N)NC(=O)[C@H](Cc2ccc(O)cc2)NC1=O | – | –
11 | 10 nM | CC(=O)N[C@H](Cc1ccc2ccccc2c1)C(=O)N[C@H](Cc1ccc(F)cc1)C(=O)N[C@H](Cc1c[nH]c2ccccc12)C(=O)N[C@H]1CNC(=O)C[C@@H](C(N)=O)NC(=O)[C@@H]2CCCN2C(=O)[C@H](CCCN=C(N)N)NC(=O)[C@H](CC(C)C)NC(=O)[C@@H](CCCN=C(N)N)NC(=O)[C@H](Cc2ccc(O)cc2)NC1=O | – | –
12 | 6 nM | CC(=O)N[C@H](Cc1ccc2ccccc2c1)C(=O)N[C@H](Cc1ccc(F)cc1)C(=O)N[C@H](Cc1c[nH]c2ccccc12)C(=O)N[C@H]1CSSC[C@@H](C(N)=O)NC(=O)[C@@H]2CCCN2C(=O)[C@H](CCCN=C(N)N)NC(=O)[C@H](CC(C)C)NC(=O)[C@@H](CCCN=C(N)N)NC(=O)[C@H](Cc2ccc(O)cc2)NC1=O | – | –
13 | 11 nM | CC(=O)N[C@H](Cc1ccc2ccccc2c1)C(=O)N[C@H](Cc1ccc(Cl)cc1)C(=O)N[C@H](Cc1cccnc1)C(=O)N[C@H]1CC(=O)NCCC[C@@H](C(N)=O)NC(=O)[C@@H]2CCCN2C(=O)[C@H](CCCNC(=N)N)NC(=O)[C@H](CC(C)C)NC(=O)[C@@H](Cc2cccnc2)NC(=O)[C@H](CCCNC(=N)N)NC1=O | – | –
14 | 1 nM | CC(=O)NC[C@H](NC(=O)[C@@H](Cc1cccnc1)NC(=O)[C@@H](Cc1ccc(Cl)cc1)NC(=O)[C@@H](Cc1ccc2ccccc2c1)NC(C)=O)C(=O)N[C@@H](CCCN=C(N)N)C(=O)N[C@H](Cc1cccnc1)C(=O)N[C@@H](CC(C)C)C(=O)N[C@@H](CCCN=C(N)N)C(=O)N1CCC[C@H]1C(=O)N[C@@H](CC(N)=O)C(N)=O [listing 1 of 2 here] | – | –
15 | 1.1 nM | CC(=O)N[C@H](Cc1ccc2ccccc2c1)C(=O)N[C@H](Cc1ccc(Cl)cc1)C(=O)N[C@H](Cc1cccnc1)C(=O)N[C@H]1CC(=O)NC[C@@H](C(N)=O)NC(=O)[C@@H]2CCCN2C(=O)[C@H](CCCNC(=N)N)NC(=O)[C@H](CC(C)C)NC(=O)[C@@H](Cc2cccnc2)NC(=O)[C@H](CCCNC(=N)N)NC1=O | – | –
16 | 1 nM | CC(=O)N[C@H](Cc1ccc2ccccc2c1)C(=O)N[C@H](Cc1ccc(Cl)cc1)C(=O)N[C@H](Cc1cccnc1)C(=O)N[C@H]1CCC(=O)NC[C@@H](C(N)=O)NC(=O)[C@@H]2CCCN2C(=O)[C@H](CCCNC(=N)N)NC(=O)[C@H](CC(C)C)NC(=O)[C@@H](Cc2cccnc2)NC(=O)[C@H](CCCNC(=N)N)NC1=O [listing 1 of 2 here] | – | –
17 | 0.8 nM | CC(=O)N[C@H](Cc1ccc2ccccc2c1)C(=O)N[C@H](Cc1ccc(Cl)cc1)C(=O)N[C@H](Cc1cccnc1)C(=O)N[C@H]1CSSC[C@@H](C(N)=O)NC(=O)[C@@H]2CCCN2C(=O)[C@H](CCCNC(=N)N)NC(=O)[C@H](CC(C)C)NC(=O)[C@@H](Cc2cccnc2)NC(=O)[C@H](CCCNC(=N)N)NC1=O (Ac-[d2Nal][dPhe(4-Cl)][d3Pal]CR[d3Pal]LRPC-NH2; disulfide 4-10) | – | –
18 | 0.24 nM | CC(=O)N[C@H](Cc1ccc2ccccc2c1)C(=O)N[C@H](Cc1ccc(Cl)cc1)C(=O)N[C@H](Cc1cccnc1)C(=O)N[C@@H](CO)C(=O)N[C@@H](CCCNC(=N)N)C(=O)N[C@H](Cc1cccnc1)C(=O)N[C@@H](CC(C)C)C(=O)N[C@@H](CCCNC(=N)N)C(=O)N1CCC[C@H]1C(=O)N[C@H](C)C(N)=O (Ac-[d2Nal][dPhe(4-Cl)][d3Pal]SR[d3Pal]LRP[dA]-NH2) [listing 1 of 2 here] | – | –
19 | 4.5 nM and 10 nM | CC(=O)N[C@H](Cc1ccc2ccccc2c1)C(=O)N[C@H](Cc1ccc(Cl)cc1)C(=O)N[C@H](Cc1cccnc1)C(=O)N[C@H]1CNC(=O)C[C@@H](C(N)=O)NC(=O)[C@@H]2CCCN2C(=O)[C@H](CCCNC(=N)N)NC(=O)[C@H](CC(C)C)NC(=O)[C@@H](Cc2cccnc2)NC(=O)[C@H](CCCNC(=N)N)NC1=O (Ac-[d2Nal][dPhe(4-Cl)][d3Pal][Dap]R[d3Pal]LRPD-NH2; lactam 4-10) | – | –
20 | 0.27 nM | CC(=O)N1CC=C[C@H]1C(=O)N[C@H](Cc1ccc(F)cc1)C(=O)N[C@H](Cc1c[nH]c2ccccc12)C(=O)N[C@@H](CO)C(=O)N[C@@H](Cc1ccc(O)cc1)C(=O)N[C@H](Cc1c[nH]c2ccccc12)C(=O)N[C@@H](CC(C)C)C(=O)N[C@@H](CCCNC(=N)N)C(=O)N1CCC[C@H]1C(=O)NCC(N)=O (Ac-[ΔPro][dPhe(4-F)][dW]SY[dW]LRPG-NH2) | – | –
